CFTR F508del cor: CFTR F508del correction in bronchial cells; CFBE cells, YFP halide quenching; stimulated with forskolin plus potentiator P3; % fluorescence drop versus neutral controls; activity (quench increase), % at 7.58 µM; 350,000 tested, 0.36% active; AID 720511;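 active means mean added fluorescence quench of at least 8% versus neutral control, with both replicates also reaching 8%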;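 further: cells transiently co-express mutant CFTR-F508del with the halide-sensitive YFP; corrector assay measuring rescue of mutant channel to the surface after 24 h compound exposure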
MC4R barr agon: agonists of human melanocortin 4 receptor (MC4R) beta-arrestin; U2OS MC4R beta-arrestin complementation, luminescence; percent of melanotan II response, DMSO zero; 360,000 tested, 0.98% active; P32245; activation, % at 8.9 µM; AID 540308;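 active means activation above a per-plate cutoff, the mean activation of sample wells on that plate plus 3 SD, cut at about 8% in these data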
Target sequence (P32245 whole entry, looked up): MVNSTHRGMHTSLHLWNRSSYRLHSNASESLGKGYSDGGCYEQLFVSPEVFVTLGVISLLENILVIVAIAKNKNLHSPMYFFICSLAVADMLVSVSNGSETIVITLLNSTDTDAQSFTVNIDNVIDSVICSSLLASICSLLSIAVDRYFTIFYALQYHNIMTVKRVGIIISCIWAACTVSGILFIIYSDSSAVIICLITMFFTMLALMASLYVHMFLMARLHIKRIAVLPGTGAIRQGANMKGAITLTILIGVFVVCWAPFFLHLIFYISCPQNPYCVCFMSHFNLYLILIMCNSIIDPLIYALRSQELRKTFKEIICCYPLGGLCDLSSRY
SMARCA2 act: increases SMARCA2 function in MMTV reporter cells | MG213 cells, MMTV-luciferase reporter, dexamethasone, overnight | activation, % at 9.1 µM | 370,000 tested, 1% active | AID 652017; in the data active means activation above about 7.8%
MC4R antagonist: blocks human MC4R cAMP signaling; P32245; MC4R-expressing cells, MTII-stimulated cAMP, LANCE TR-FRET; inhibition, % at 6.5 µM; 360,000 tested, 0.48% active; AID 540295;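 active means inhibition above its plate's cutoff, the mean of tested wells on that plate plus 3 SD, cut at about 29% in these data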
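system = U2OS cells with stable human MC4R expression | also added = Melanotan II challenge after compound preincubation | dosing = one concentration, 6.5 µM nominal | incubation = compound 30 min, challenge 1 h, detection 1 h | measured by = TR-FRET with Eu-cAMP and labeled anti-cAMP, 671 nm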
SMARCA2 act conf: confirmation of SMARCA2 (BRM) function activators; shares compounds with SMARCA2 act; MG213 cells, MMTV-luciferase with dexamethasone, luminescence, overnight; MG213 cells expressing E1A, Rb sequestered; DMSO wells 0%, reference activator 100%; activation, % at 9.1 µM; 3,500 tested, 30% active;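 active means activation above its plate's cutoff, the mean activation of tested wells plus 3 SD, cut at about 7.9% in these data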
VP16 Luc act: activates GAL4-VP16 luciferase, flagging SMARCA2 activator hits. shares compounds with SMARCA2 act. 3,500 tested, 41% active. activation, % at 9.1 µM. AID 686939. HEK293 GAL4-VP16 pG5luc reporter, luciferase luminescence; scaled: DMSO wells 0%, SAHA wells 100%;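 active means activation above the solvent-only control well mean plus 3 SD, averaged across control plates, cut at about 5.2% in these data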
Numbers stand for hits; n = inactive; x = not tested or not shown. Most compounds without a hit are left out; they make up all but 2.1% or so of the library.

SMILES	CFTR F508del cor	MC4R barr agon	SMARCA2 act	MC4R antagonist	SMARCA2 act conf	VP16 Luc act
COc1ccc(NC(=O)/C=C/c2ccco2)cn1	n	n	n	n	x	x
COc1ccc(NC(=O)Nc2ccc3c(c2)[C@@H]2C[C@H](CC(=O)NC4CCCC4)O[C@H](CO)[C@@H]2O3)cc1	n	x	x	x	x	x
C[C@H]1CN([C@@H](C)CO)C(=O)c2cc(NS(=O)(=O)c3ccc(F)cc3)ccc2O[C@H]1CN(C)CC1CCCCC1	n	x	x	x	x	x
CCCNC(=O)N(C)C[C@@H]1Oc2cc(C3=CCCCC3)ccc2S(=O)(=O)N([C@@H](C)CO)C[C@@H]1C	n	x	x	x	x	x
CN(C)CC(=O)Nc1ccc2c(c1)[C@H]1C[C@@H](CC(=O)NC3CCCC3)O[C@H](CO)[C@H]1O2	n	x	x	x	x	x
CC(/C=N/NC(=O)c1ccccn1)=C\c1ccco1	n	n	8.7	n	12	14
CO[C@H]1CN(C)C(=O)c2cc(NC(=O)NC(C)C)ccc2OC[C@H](C)NC[C@H]1C	n	x	x	x	x	x
O=c1c2ccccc2sn1-c1ccccc1	x	n	n	n	x	x
COc1cc(OC)cc(C(=O)N[C@H](C(=O)NC23CC4CC(CC(C4)C2)C3)C(C)C)c1	x	n	9.9	n	n	n
CC(=O)Nc1nc(COc2ccccc2)cs1	x	n	n	n	x	x
Cc1nc(SCC(=O)c2cccs2)c2oc3ccccc3c2n1	x	n	8.5	n	n	10.5
CC(C)NC(=O)Nc1cccc2c1O[C@H](CN(C)C(=O)Nc1cccc3ccccc13)[C@@H](C)CN([C@@H](C)CO)C2=O	n	x	x	x	x	x
CCCN1[C@@H]2Cn3c(ccc(C4=CCCC4)c3=O)[C@H]1[C@@H](C(=O)N(C)C)[C@@H]2CO	n	x	x	x	x	x
CCOC(=O)C1=C(N)OC(C)=C(C#N)C1c1ccco1 (configuration not stated)	n	n	9.0	n	n	n
CC(C)COC(=O)c1ccc2c(c1O)C(=O)c1ccccc1C2=O	x	n	8.7	n	n	n
CCc1ccc(NC(=O)CCCn2nc(CC)n3c(cc4occc43)c2=O)cc1	n	n	9.6	n	n	n
Cc1nnc(N/N=C/c2ccc(-c3ccccc3F)o2)n1N	n	n	12	n	n	9.2
NC(=O)c1ncn([C@@H]2O[C@H](CNCc3cccn3-c3ccncc3)[C@@H](O)[C@H]2O)n1	n	n	8.4	n	n	n
COc1ccc2c3c([nH]c2c1)[C@H](CO)N(S(C)(=O)=O)CC31CCN(C(=O)c2ccccc2)CC1	n	x	x	x	x	x
CCOc1ccc(NC(=O)CSc2nccn2C)cc1	x	n	8.8	n	n	n
CN(Cc1cc(=O)[nH]c2ccccc12)C(=O)c1ccccc1	n	n	9.4	n	n	n
Cc1ccc(C(=O)Nc2cnc3ccccn3c2=O)cc1	x	n	n	n	x	x
CC(C)C(Cl)=NOC(=O)Nc1ccc(S(N)(=O)=O)cc1	n	n	47	n	n	n
O=C1CC(c2ccccc2)Sc2nc3ccccc3n21 (configuration not stated)	n	n	12	n	8.8	8.6
COc1ccc(-c2csc(-c3cccs3)n2)c(OC)c1	n	n	11	n	12	8.4
SMILES	CFTR F508del cor	MC4R barr agon	SMARCA2 act	MC4R antagonist	SMARCA2 act conf	VP16 Luc act
COc1cccc(NC(=O)NCCC2=CCCCC2)c1	n	n	15.9	n	n	11.5
COC(=O)CCC(=O)N1CCC(Oc2cccc(C(=O)NCc3ccccn3)c2)CC1	n	n	8.3	n	n	n
Cc1cccc(NC(=O)c2ccc(NCC3CCCO3)c([N+](=O)[O-])c2)c1 (configuration not stated)	x	n	8.1	n	n	n
C[C@@H]1CN([C@H](C)CO)C(=O)c2cc(C#CC3CC3)cnc2O[C@H]1CN(C)Cc1ccccn1	n	x	x	x	x	x
CCCC(=O)Nc1c2c(nc3ccccc13)N(c1ccccc1)CC2	x	n	x	n	x	x
O=C(CNCc1ccccc1Cl)Nc1ccc2c(c1)OCCO2	n	n	13	n	13	6.9
C[C@@H]1CN([C@H](C)CO)C(=O)c2cc(NC(=O)Nc3ccc(F)cc3)ccc2O[C@H]1CN(C)C(=O)Nc1ccc(F)cc1	n	x	x	x	x	x
Cc1nn(-c2ccccn2)c(C)c1Oc1ccccc1O	x	n	n	n	x	x
NC(=S)c1ncc(C(F)(F)F)cc1Cl	n	n	8.6	n	n	n
CCn1c(=O)cc(SCC(=O)Nc2ccc(C)cn2)c2ccccc21	n	n	9.2	n	15.4	n
COc1cc(C=O)ccc1OCc1cccc(Br)c1	x	n	n	n	x	x
O=C(C[C@@H]1C[C@H]2c3cc(NC(=O)NC4CCCCC4)ccc3O[C@H]2[C@H](CO)O1)NCc1ccccc1	n	x	x	x	x	x
O=C(C1CCCC1)N1CCCCN2[C@H](C1)[C@@H](c1ccc(-c3cccc(F)c3)cc1)[C@@H]2CO	n	x	x	x	x	x
COc1ccccc1OCCNC(=O)c1ccc(Br)cc1	n	n	8.8	n	n	n
O=C(c1ccc(Cl)cc1)C1CCN(Cc2ccccc2)CC1	n	n	8.2	n	n	n
Cc1sc2ncnc(N3CCC(C(=O)Nc4ccc(S(N)(=O)=O)cc4)CC3)c2c1C	n	n	n	n	x	x
Cc1ccc(-c2nc(C#N)c(NCC3CCCO3)o2)cc1 (configuration not stated)	n	n	n	n	x	x
C=CCn1c(O)c(N=NC(=S)Nc2cccc(OC)c2)c2ccccc21	x	n	10	n	n	n
S=C(NC1CCCCC1)N1CCOCCOCCN(C(=S)NC2CCCCC2)CCOCC1	n	n	n	n	x	x
O=C1C=CC(O)C2(CO)OC12 (configuration not stated)	n	n	12	n	n	n
COc1ccc(/C=N\NC(=O)c2ccc(=O)[nH]n2)cc1O	x	n	12	n	n	n
C[C@H]1CN([C@@H](C)CO)C(=O)c2cccc(NC(=O)Nc3cccc4ccccc34)c2O[C@@H]1CN(C)S(=O)(=O)c1ccc(F)cc1	n	x	x	x	x	x
COc1ccc2c(c1OC)C(=O)N(c1ccc(C)cc1)C2	n	n	9.4	n	14	8.4
S=C(N=Nc1ccccc1)NNc1ccccc1	n	n	10	n	14	7.7
Cc1cc(C)n(-c2cc(N3CCN(C(=O)c4ccc(C(C)(C)C)cc4)CC3)ccc2[N+](=O)[O-])n1	x	n	n	n	x	x
Cc1ccc(CSCC(Nc2ccc(C(=O)O)cc2[N+](=O)[O-])C(=O)O)cc1 (configuration not stated)	n	n	9.0	n	n	n
